This is a sample that favours compounds with a hit; in the whole collection about 1.3% have one here.
S1P4 agonist = S1P4 receptor agonists, primary screen, cell-based | Sphingosine 1-phosphate receptor 4 (Homo sapiens), O95977 | S1P4-expressing cell line, agonist reporter assay | activation, % at 4.98 µM | 220,000 compounds, 0.35% hits | AID 1509, 2009; in the data active = activation above about 11%;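 note: 0% = DMSO vehicle and 100% = reference agonist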
Target sequence (O95977 whole entry, looked up): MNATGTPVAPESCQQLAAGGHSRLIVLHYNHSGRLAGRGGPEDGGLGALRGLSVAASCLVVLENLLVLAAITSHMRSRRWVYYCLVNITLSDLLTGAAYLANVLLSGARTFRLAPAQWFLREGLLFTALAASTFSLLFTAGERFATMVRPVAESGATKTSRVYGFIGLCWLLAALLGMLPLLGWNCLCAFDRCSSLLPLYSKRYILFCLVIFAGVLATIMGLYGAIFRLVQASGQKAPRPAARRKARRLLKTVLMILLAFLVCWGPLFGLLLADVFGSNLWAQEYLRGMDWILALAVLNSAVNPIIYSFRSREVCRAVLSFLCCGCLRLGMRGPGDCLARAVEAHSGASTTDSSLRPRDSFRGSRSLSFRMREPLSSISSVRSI
Mdm2 ligase inh = MDM2-luciferase reporter signal enhancers, primary screen, MDM2 E3 ligase inhibitor project, cell-based, luminescence, 1536-well; 210,000 compounds, 0.11% hits; AID 1230, 2008; cell-based MDM2 ubiquitination luciferase reporter, 2 h; 0 = plate control, 100 = twice control, blank-subtracted; signal enhancement, % at 5 µM;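 active = signal enhancement of 30% or more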;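 note: luminescence tracks abundance of the self-degrading MDM2-luciferase fusion protein; higher signal means inhibition of MDM2 E3 ligase activity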
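Test system: mammalian cells stably expressing self-ubiquitinating, self-degrading MDM2 E3–luciferase fusion; Amount: 2000 cells in each well; Medium: DMEM; Schedule: 4 h settle plus 2 h compound, 37 °C; Technique: SteadyLite luciferase luminescence after 15 min room-temperature reagent incubation; Benchmarks: plate control and blank wells.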
Hsp70 act = Hsp70 transcriptional activators, primary screen, cell-based, HeLa, Hsp70 promoter luciferase, luminescence, 10 µM; HeLa Hsp70 promoter luciferase reporter; scaled: vehicle 0, proteasome-inhibitor control 100%; activation, % at 10 µM; 200,000 compounds, 0.04% hits;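 active = activation above the mean across all tested compounds plus 3 SD, cutoff set per campaign, cut at about 5.5% in these data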;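 note: 100% = MG132 at 30 µM as the positive control and 0% = DMSO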
Dynein transport = inhibitors of GR-EGFP nuclear translocation, primary screen, dynein cargo transport inhibitor project, imaging, high-content, 3617.4 mouse cells; AID 1381, 2008; z-score, hits read low; test concentration mostly 20 µM; stimulated with dexamethasone, 1 µM; stronger effect = lower value; 220,000 compounds, 0.47% hits;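 active = plate z-score of nuclear minus cytoplasmic receptor signal below a set negative limit, without overly bright fluorescence or cell loss, cut at about -3.5 in these data, passing the limit was not always enough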;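 note: z-score of nuclear minus cytoplasmic ring GR-EGFP intensity difference per well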
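Schedule: 48 h induction, then 1 h compound, then 30 min agonist, 37 °C. Buffer or medium: tetracycline-free induction medium containing charcoal-stripped FBS. Reagent: 1.0 µM final dexamethasone stimulus. Evaluation: nuclear versus cytoplasmic GR-EGFP signal, averaged per well. Signal: high-content fluorescence imaging after fixation.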
S1P4 antag = S1P4 receptor antagonists, primary screen, cell-based. Sphingosine 1-phosphate receptor 4 (Homo sapiens), O95977. S1P4-expressing cells, antagonist mode, reporter read-out. inhibition, % at 4.98 µM. 220,000 compounds, 0.26% hits; in the data active = inhibition above about 29%;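 note: 0% = wells stimulated with agonist and 100% = vehicle wells without agonist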
S1P3 antagonist = S1P3 receptor antagonists, primary screen, cell-based; CHO S1P3 NFAT-BLA reporter, FRET fluorescence, antagonist mode; Sphingosine 1-phosphate receptor 3 (Homo sapiens), Q99500; 170,000 compounds, 0.27% hits; inhibition, % at 4.98 µM;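 active = inhibition above the plate cutoff, the mean inhibition of test wells on that plate plus 3 SD, cut at about 28% in these data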;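 note: cells challenged with S1P at its EC80 of 0.8 µM; blue over green emission ratio from cleaved BLA substrate after 4 h stimulation; 0% = S1P-stimulated wells and 100% = unstimulated DMSO-only wells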
S1P4 ag conf = S1P4 receptor agonists, retest, confirmation, cell-based, high throughput; shares compounds with S1P4 agonist; S1P4 agonist cell-based reporter assay; activation, % at 4.98 µM; 740 compounds, 7% hits; in the data active = activation above about 12%;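 note: 0% = vehicle and 100% = full reference agonist response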
S1P1 agonist = S1P1 receptor agonists, human, counter-screen for S1P4 agonist project, cell-based | activation, % at 4.98 µM | shares compounds with S1P4 agonist | AID 1563, 2009 | 740 compounds, 4% hits | S1P1 agonist cell-based assay, activation; in the data active = activation above about 21%;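 note: 0% = vehicle wells and 100% = reference agonist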
The depositor's hits bear a star.

Cc1ccccc1OCC(=O)Nc1nc2ccccc2[nH]1 was read as S1P4 agonist 21*, Mdm2 ligase inh -48, Hsp70 act 0, Dynein transport 1.9, S1P4 antag 24, S1P3 antagonist 5, S1P4 ag conf -1 and S1P1 agonist 4.
Screening CCn1c(CNc2ccc(C)cc2)nnc1SCC(=O)NCc1ccccc1 returned S1P4 agonist -2, Hsp70 act 0, Dynein transport -0.62, S1P4 antag -3 and S1P3 antagonist -15.
`COc1ccc(NC(=S)N2CCC(C(=O)c3ccc(C)cc3)CC2)c(OC)c1` gave S1P4 agonist -1, Mdm2 ligase inh -19, Hsp70 act 0, Dynein transport 0.69, S1P4 antag -3 and S1P3 antagonist -17.
`CCOC(=O)C1CCN(c2ncnc3c2oc2ccc(Cl)cc23)CC1` gave S1P4 agonist 187*, Mdm2 ligase inh -22, Hsp70 act 0, Dynein transport 0.48, S1P4 antag -1, S1P3 antagonist -6, S1P4 ag conf -2 and S1P1 agonist -1.
Screening Cc1cccc(NC2=C/C(=N/S(=O)(=O)c3cccs3)c3ccccc3C2=O)c1 returned S1P4 agonist 6, Mdm2 ligase inh -2, Hsp70 act 0, Dynein transport -0.34, S1P4 antag -3 and S1P3 antagonist -8.
Screening NC(=O)CS(=O)(=O)c1ccc(Cl)cc1 returned S1P4 agonist 25*, Mdm2 ligase inh -9, Hsp70 act 0, Dynein transport -0.67, S1P4 antag -10, S1P3 antagonist 2, S1P4 ag conf -2 and S1P1 agonist -3.
For Cc1ccsc1/C=N\NC(=O)Cn1nnc2ccccc21 the results were S1P4 agonist 28*, Mdm2 ligase inh -19, Hsp70 act 0, Dynein transport -0.12, S1P4 antag -9, S1P3 antagonist 6, S1P4 ag conf -2 and S1P1 agonist -6.
Cc1cccc(NC(=S)N2CCN(S(=O)(=O)c3cccc(F)c3)CC2)c1 was read as S1P4 agonist 20*, Mdm2 ligase inh -12, Hsp70 act 0, Dynein transport -1.1, S1P4 antag 4, S1P3 antagonist -6, S1P4 ag conf -2 and S1P1 agonist 8.
For CCc1nc(SCC#N)c(C#N)cc1C the results were S1P4 agonist 23*, Mdm2 ligase inh -18, Hsp70 act 0, Dynein transport 0.35, S1P4 antag -10, S1P3 antagonist -10, S1P4 ag conf 1 and S1P1 agonist 4.
Screening CC(=O)NCCC(=O)NCc1ccc(F)cc1 returned S1P4 agonist -1, Mdm2 ligase inh -8, Hsp70 act 0, Dynein transport -0.11 and S1P4 antag 12.
`CC(C)C[C@H](NC(=O)c1nc[nH]c1C(=O)NCc1ccccc1)C(=O)OCc1ccccc1` gave S1P4 agonist 20*, Hsp70 act 0, Dynein transport -0.38, S1P4 antag -21, S1P3 antagonist -11, S1P4 ag conf 26* and S1P1 agonist 0.
For CC(C)(C(=O)Nc1nccs1)c1ccccc1 the results were S1P4 agonist 0, Mdm2 ligase inh -3, Hsp70 act 0, Dynein transport -0.78, S1P4 antag -7 and S1P3 antagonist -1.
For CCOC(=S)SCc1cn2cccc(C)c2n1 the results were S1P4 agonist 3, Mdm2 ligase inh -2, Hsp70 act 0, Dynein transport -1.1, S1P4 antag 0 and S1P3 antagonist -2.

Screens from PubChem.
